For data set [1], the system named is C2C12. In words: Cytotoxicity against mouse C2C12 cells assessed as cell viability up to 50 uM after 72 hrs by MTT assay. The data set is classed as cell-based. The settings on record: c2c12, 72 h. (Tetrazolium assays rely on reduction of a dye to a coloured formazan, in cell work by metabolically active cells.)
A further data set has as its system 786-0. In words: Antiproliferative activity against human 786-0 cells at 0.1 to 10 uM incubated for 24 to 72 hrs by MTT assay. The data set is classed as functional, cell-based. The procedure, abridged:
(§1)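 Clear cell renal carcinoma lines (786-O with wild-type PB1 expression; Rcc4 with PB1 downregulation) treated with compound; proliferation read-out.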

Data set [2] has as its system C2C12. In words: Inhibition of differentiation in mouse C2C12 cells assessed as shortening of myotubes with lower nuclei at 500 nM to 50 uM by HRP-peroxidase-based immunocytochemistry relative to control. The data set is classed as functional, cell-based. An outline of the steps:
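C2C12 myoblasts grown with compound through differentiation, normally seen within 48 hours. Scored by cell fusion into myotubes (myotube length, nuclei per myotube) and MyHC expression relative to controls; myogenin monitored as an early marker.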

Data set [3] in a line: Drug recovery in cell media after 1 week at 37 degC by HPLC analysis. It counts as physicochemical. The note with it: read-out: Drug recovery.
Data set [4] is described as follows: Cytotoxicity against mouse C3H10T1/2 cells assessed as cell viability up to 50 uM after 72 hrs by MTT assay. The data set is classed as cell-based. The note with it: c3h 10t1/2, 72 h.
The nature of data set [5]: Half life in PBS at pH 7.4 at 20 degC. The data set is classed as ADME. The note with it: buffer.
In data set [6] the test system is C2C12. In words: Cytotoxicity against mouse C2C12 cells assessed as cell death at 100 uM after 72 hrs by MTT assay. It counts as cell-based. The settings on record: c2c12, 72 h.
For data set [7], the system named is C2C12. Description: Inhibition of differentiation in mouse C2C12 cells assessed as suppression of MyHC expression at 1 uM by HRP-peroxidase-based immunocytochemistry. The data set is classed as functional, cell-based. An outline of the steps:
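C2C12 myoblasts grown with compound through differentiation, normally complete within 48 hours. Fusion into myotubes was scored, along with expression of the early marker myogenin and of myosin heavy chain (MyHC) in myotubes.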

Data set [8] deals with C3H 10T1/2. In words: Inhibition of differentiation of mouse C3H10T1/2 cells to adipocytes assessed as lipid accumulation at 1 uM by oil red O staining-based assay. It counts as functional, cell-based. An outline of the steps: (§2)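 C3H10T1/2 mesenchymal cells induced toward adipocytes with an adipogenic cocktail in presence of compound. Lipid droplet accumulation visualized by Oil Red O staining.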

Data set [9] is described as follows: Cytotoxicity against mouse C3H10T1/2 cells assessed as cell death at 100 uM after 72 hrs by MTT assay. The note with it: c3h 10t1/2, 72 h. The data set is classed as cell-based.
In data set [10] the test system is C3H 10T1/2. Description: Inhibition of differentiation of mouse C3H10T1/2 cells to adipocytes assessed as lipid accumulation at 20 uM by oil red O staining-based assay. The data set is classed as functional, cell-based. An outline of the steps:
as §2

The target in data set [11] is T1, SWI/SNF-related matrix-associated actin-dependent regulator of chromatin subfamily A member 2 (Homo sapiens, UniProt P51531). In words: Binding affinity to human SMARC2A expressed in BL21 (DE3)-R3-BirA cells assessed as change in melting temperature at 10 uM by sypro-orange dye-based differential scanning fluorimetric analysis. It counts as cell-based. An outline of the steps: (§3)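 Thermal shift (DSF) screen of bromodomain proteins with compound at 10 μM; binding read as change in melting temperature (Tm shift).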
T1 sequence (P51531 whole entry): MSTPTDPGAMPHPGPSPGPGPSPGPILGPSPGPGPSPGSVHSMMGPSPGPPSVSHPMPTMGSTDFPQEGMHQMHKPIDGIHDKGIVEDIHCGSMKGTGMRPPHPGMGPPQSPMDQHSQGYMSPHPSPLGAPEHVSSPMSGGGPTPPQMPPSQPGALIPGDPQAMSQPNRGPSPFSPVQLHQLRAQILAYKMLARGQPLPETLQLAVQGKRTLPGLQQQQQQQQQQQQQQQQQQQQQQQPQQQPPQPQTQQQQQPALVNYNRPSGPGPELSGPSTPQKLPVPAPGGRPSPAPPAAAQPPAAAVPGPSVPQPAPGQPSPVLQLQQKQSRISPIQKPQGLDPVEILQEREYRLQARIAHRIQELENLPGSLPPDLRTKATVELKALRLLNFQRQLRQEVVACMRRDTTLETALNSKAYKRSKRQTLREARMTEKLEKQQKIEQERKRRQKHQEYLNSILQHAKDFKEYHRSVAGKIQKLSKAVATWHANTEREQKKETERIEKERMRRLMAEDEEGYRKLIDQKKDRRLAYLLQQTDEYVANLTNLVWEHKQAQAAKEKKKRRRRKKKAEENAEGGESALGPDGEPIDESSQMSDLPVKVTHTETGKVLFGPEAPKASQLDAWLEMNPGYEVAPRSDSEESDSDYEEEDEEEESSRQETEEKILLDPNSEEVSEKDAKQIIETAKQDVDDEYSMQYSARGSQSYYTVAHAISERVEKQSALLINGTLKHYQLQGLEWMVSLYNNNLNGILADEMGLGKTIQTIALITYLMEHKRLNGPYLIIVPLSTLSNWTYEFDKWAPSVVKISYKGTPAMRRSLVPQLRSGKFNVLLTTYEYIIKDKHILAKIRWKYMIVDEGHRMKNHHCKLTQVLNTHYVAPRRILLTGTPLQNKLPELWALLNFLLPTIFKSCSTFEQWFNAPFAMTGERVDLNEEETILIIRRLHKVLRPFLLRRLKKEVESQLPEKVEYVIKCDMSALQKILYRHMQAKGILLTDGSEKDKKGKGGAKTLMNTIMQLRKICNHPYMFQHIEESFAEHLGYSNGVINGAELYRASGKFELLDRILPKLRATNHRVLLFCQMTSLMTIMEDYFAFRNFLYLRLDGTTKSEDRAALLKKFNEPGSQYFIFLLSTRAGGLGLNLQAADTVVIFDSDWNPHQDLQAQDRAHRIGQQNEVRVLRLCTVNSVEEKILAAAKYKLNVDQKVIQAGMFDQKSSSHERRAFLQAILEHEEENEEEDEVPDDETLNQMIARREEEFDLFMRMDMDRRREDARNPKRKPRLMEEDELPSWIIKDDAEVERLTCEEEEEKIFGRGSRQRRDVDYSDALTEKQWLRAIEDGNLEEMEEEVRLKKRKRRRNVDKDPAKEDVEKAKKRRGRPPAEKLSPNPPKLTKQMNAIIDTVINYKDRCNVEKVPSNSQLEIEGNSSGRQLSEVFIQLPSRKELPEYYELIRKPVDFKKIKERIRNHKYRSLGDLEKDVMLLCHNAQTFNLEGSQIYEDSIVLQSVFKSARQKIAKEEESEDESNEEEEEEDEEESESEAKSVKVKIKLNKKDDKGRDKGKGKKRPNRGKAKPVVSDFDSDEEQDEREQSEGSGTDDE

A further data set concerns RCC4. In words: Antiproliferative activity against human RCC4 cells at 0.1 to 10 uM incubated for 24 to 72 hrs by MTT assay. The data set is classed as functional, cell-based. An outline of the steps:
as §1

Data set [12] deals with T1, SWI/SNF-related matrix-associated actin-dependent regulator of chromatin subfamily A member 2. Description: Binding affinity to human SMARC2B expressed in BL21 (DE3)-R3-BirA cells assessed as change in melting temperature at 10 uM by sypro-orange dye-based differential scanning fluorimetric analysis. It counts as cell-based. The procedure, abridged:
as §3
A general note: In DSF a fluorescence change marks the thermal transition of the protein.

The source made the active and inactive calls. No cut-off for these calls is given here.

As to `O=C(/C=C/N1C[C@H]2C[C@@H]1CN2c1ccccn1)c1ccccc1O`, the Activity result in the data set with C2C12 [1] is listed as “Non-toxic”; in [4] it was “Non-toxic”; in the data set with C2C12 [6], 50%; in data set [9] it was 50%. In addition, the result in the data set on 786-0 and in the data set on RCC4 was inactive. Besides, the inhibition entry with C2C12 [2], in the data set with C2C12 [7], with C3H 10T1/2 [8] and with C3H 10T1/2 [10] was “Active” throughout. Besides, the remaining at 168 h in data set [3] was more than 90%. The same molecule displayed a t1/2 in [5] of more than 10.4 days. The ΔTm in [11] was 8.2 °C; in data set [12], 5 °C.

A word on the ΔTm: it is the shift of the melting midpoint relative to a reference.
